This is an account of results in ChEMBL document CHEMBL3525992, “Identification of 20(S)-protopanaxadiol metabolites in human liver microsomes and human hepatocytes” (Drug Metab Dispos, 2011).

Each structure is given as a SMILES string.

The nature of data set [1]: Drug excretion in Sprague-Dawley rat feces treated with 20(S)-protopanaxadiol at 100 mg/kg/day, po qd for 11 days administered via gavage by liquid chromatography-electrospray ionization ion trap mass spectrometry. More on the design: route oral. The data set is classed as ADME, organism-based. Particulars: in vivo, 264 h. An outline of the steps: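 PPD given by gavage at 10 mg/ml in 0.5% carboxymethyl cellulose sodium, 0.5% polysorbate-80 and 99% saline; 20 rats, one per metabolic cage. Feces collected over 0–288 h (48 h after last dose), blanks taken before dosing, frozen at -20°C.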

Data set [2] deals with Hepatocyte. The experiment in a line: Drug level in human hepatocytes treated with 20(S)-protopanaxadiol at 50 uM after 180 mins by liquid chromatography-electrospray ionization ion trap mass spectrometry. It is filed as ADME, cell-based. Particulars: 3 h. The method in brief: (§1)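 Human hepatocytes (2 million cells/ml) in Williams' E medium with substrate 50 µM, 0.5% (v/v) final MeOH, 37°C for 3 h. Negative controls were substrate at 0 h and no substrate at 3 h. Quenched with equal volume acetonitrile, in duplicate. Methanol was added, then centrifugation, dry-down and reconstitution. Analysed by C8 reversed-phase LC with formic acid/methanol–ammonium acetate gradient, ESI ion trap MSⁿ, m/z 100–800.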

The test system of data set [3] is Liver microsome. The experiment in a line: Retention time of the compound in mixed human liver microsomes treated with 20(S)-protopanaxadiol at 50 uM after 60 mins by liquid chromatography-electrospray ionization ion trap mass spectrometry. The data set is classed as ADME. The note with it: 1 h. The method in brief: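 Pooled HLM protein 1.0 mg/ml with substrate 50 µM in 100 mM potassium phosphate pH 7.4, 0.1% (v/v) final MeOH. Preincubated 3 min at 37°C, started with 2.0 mM NADPH, incubated 60 min. Stopped with equal volume ice-cold acetonitrile. Controls lacked NADPH or substrate, in duplicate. Analysed on C8 reversed-phase column, formic acid methanol/ammonium acetate gradient, ESI ion trap MSⁿ.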
Background: Microsomes from liver hold many membrane-bound enzymes, among them those of drug oxidation.

The subject of data set [4] is Liver microsome. The experiment in a line: Drug metabolism in mixed human liver microsomes assessed as metabolite 7-2 ((2S,3S,4S,5R,6S)-6-(2-((2R,5S)-5-((3S,5R,8R,9R,10R,12R,14R,17S)-3,12-dihydroxy-4,4,8,10,14-pentamethylhexadecahydro-1H-cyclopenta[a]phenanthren-17-yl)-5-methyltetrahydrofuran-2-yl)propan-2-yloxy)-3,4,5-trihydroxytetrahydro-2H-pyran-2-carboxylic acid) formation at 50 uM after 120 mins by liquid chromatography-electrospray ionization ion trap mass spectrometry in presence of UDPGA. The data set is classed as ADME. An outline of the steps: (§2)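 Pooled human liver microsomes, 1.0 mg/ml protein, in 50 mM Tris-HCl pH 7.4 with 10 mM MgCl₂, 2 mM UDPGA and 25 µg/mL alamethicin. Preincubated 3 min at 37°C, started with substrate 50 µM (final MeOH 0.1%), run 120 min, stopped with ice-cold acetonitrile. Time-0 controls; duplicates. Analysed by LC/ESI ion-trap MSn.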

A short description of data set [5]: Retention time of the compound treated with 20(S)-protopanaxadiol at 100 uM measured after 60 mins by liquid chromatography-electrospray ionization ion trap mass spectrometry in presence of 10 uM 3-chloroperoxybenzoic acid. The data set is classed as physicochemical. The note with it: 1 h. An outline of the steps: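 PPD 100 µM oxidised chemically with m-CPBA 10 µM in CH₂Cl₂, stirred at room temperature for 15 and 60 min. Mixture poured into Na₂CO₃-saturated ice water and extracted three times with ether before LC/MS analysis.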

For data set [6], the system named is Hepatocyte. The data set can be described thus: Retention time of the compound in human hepatocytes treated with 20(S)-protopanaxadiol at 50 uM after 180 mins by liquid chromatography-electrospray ionization ion trap mass spectrometry. The data set is classed as ADME, cell-based. The note with it: 3 h. The method in brief:
as §1

The subject of data set [7] is Liver microsome. The data set can be described thus: Drug level in mixed human liver microsomes treated with (20S,24S)-epoxydammarane-3,12,25-triol at 50 uM after 120 mins by liquid chromatography-electrospray ionization ion trap mass spectrometry in presence of UDPGA. The data set is classed as ADME. Particulars: 2 h. An outline of the steps: (§3)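 Pooled HLM protein 1.0 mg/ml in 50 mM Tris-HCl pH 7.4 with 10 mM MgCl₂, 2 mM UDPGA and 25 µg/mL alamethicin. Preincubated 3 min at 37°C, then started with substrate (50 µM). Run 120 min, stopped with equal volume ice-cold acetonitrile. 0 min incubations served as controls, in duplicate. Processed and analysed by LC/ESI ion trap MSⁿ.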

Data set [8] has as its system Liver microsome. The experiment in a line: Drug level in mixed human liver microsomes treated with (20S,24R)-epoxydammarane-3,12,25-triol at 50 uM after 120 mins by liquid chromatography-electrospray ionization ion trap mass spectrometry in presence of UDPGA. The note with it: 2 h. It is filed as ADME. The method in brief:
as §3

Data set [9] relates to Liver microsome. The data set can be described thus: Drug metabolism in mixed human liver microsomes assessed as metabolite 7-1 ((2S,3S,4S,5R,6S)-6-(2-((2S,5S)-5-((3S,5R,8R,9R,10R,12R,14R,17S)-3,12-dihydroxy-4,4,8,10,14-pentamethylhexadecahydro-1H-cyclopenta[a]phenanthren-17-yl)-5-methyltetrahydrofuran-2-yl)propan-2-yloxy)-3,4,5-trihydroxytetrahydro-2H-pyran-2-carboxylic acid) formation at 50 uM after 120 mins by liquid chromatography-electrospray ionization ion trap mass spectrometry in presence of UDPGA. The data set is classed as ADME. An outline of the steps: as §2

Turning to `CC(C)(O)[C@H]1CC[C@@](C)([C@H]2CC[C@]3(C)[C@@H]2[C@H](O)C[C@@H]2[C@@]4(C)CCC(=O)C(C)(C)[C@@H]4CC[C@]23C)O1`, in [1], the Drug excretion entry is “metabolite_detected”. For the same compound, the Drug metabolism result in the data set with Hepatocyte [2] is recorded as “metabolite_detected”. Also, in the data set with Liver microsome [3], the Retention_time is listed as 19.7 min.

Take `CC(C)(O)[C@H]1CC[C@@](C)([C@H]2CC[C@]3(C)[C@@H]2[C@H](O)C[C@@H]2[C@@]4(C)CC[C@H](O)C(C)(C)[C@@H]4CC[C@]23C)O1`: the Drug metabolism result in the data set on Liver microsome [4] and in the data set on Hepatocyte [2] was “metabolite_detected” in each case. The Drug excretion result in [1] is given as “metabolite_detected”. Moreover, the Retention_time (in data set [5]; in the data set on Liver microsome [3]) was 19.8 min in each case.

On to `CC(C)(O)[C@@H]1CC[C@@](C)([C@H]2CC[C@]3(C)[C@@H]2[C@H](O)C[C@@H]2[C@@]4(C)CCC(=O)C(C)(C)[C@@H]4CC[C@]23C)O1`, for which, in data set [1], the Drug excretion result is “metabolite_detected”. The Drug metabolism result with Hepatocyte [2] is given as “metabolite_detected”. This compound also gave a Retention_time with Liver microsome [3] of 19.1 min.

`CC(C)(O)[C@@H](O)CC[C@](C)(O)[C@H]1CC[C@]2(C)[C@@H]1[C@H](O)C[C@@H]1[C@@]3(C)CC[C@H](O)C(C)(C)[C@@H]3CC[C@]12C`: the Retention_time in the data set with Hepatocyte [6] is recorded as 13.2 min.

With `CC1(C)O[C@H]1CC[C@](C)(O)[C@H]1CC[C@]2(C)[C@@H]1[C@H](O)C[C@@H]1[C@@]3(C)CC[C@H](O)C(C)(C)[C@@H]3CC[C@]12C`, the Drug excretion entry in [1] is “metabolite_detected”. Moreover, the Retention_time (in data set [5]; in the data set on Liver microsome [3]) was 18.7 min throughout. Moreover, in the data set on Hepatocyte [2], the Drug metabolism entry is “metabolite_detected”.

As to `CC(C)(O)[C@H](O)CC[C@](C)(O)[C@H]1CC[C@]2(C)[C@@H]1[C@H](O)C[C@@H]1[C@@]3(C)CC[C@H](O)C(C)(C)[C@@H]3CC[C@]12C`, the Retention_time in the data set on Hepatocyte [6] is 15.8 min.

Turning to `CC(C)(O[C@@H]1O[C@H](C(=O)O)[C@@H](O)[C@H](O)[C@H]1O)[C@@H]1CC[C@@](C)([C@H]2CC[C@]3(C)[C@@H]2[C@H](O)C[C@@H]2[C@@]4(C)CC[C@H](O)C(C)(C)[C@@H]4CC[C@]23C)O1`, in the data set on Liver microsome [7], the Drug metabolism entry was “metabolite_detected”. In addition, the Retention_time in the data set on Hepatocyte [6] came out at 16 min.

As for `CC(C)(O[C@@H]1O[C@H](C(=O)O)[C@@H](O)[C@H](O)[C@H]1O)[C@H]1CC[C@@](C)([C@H]2CC[C@]3(C)[C@@H]2[C@H](O)C[C@@H]2[C@@]4(C)CC[C@H](O)C(C)(C)[C@@H]4CC[C@]23C)O1`, in the data set with Liver microsome [8], the Drug metabolism result is on record as “metabolite_detected”. The Retention_time with Hepatocyte [6] came out at 16.9 min.

Consider `CC(C)(O)[C@@H]1CC[C@@](C)([C@H]2CC[C@]3(C)[C@@H]2[C@H](O)C[C@@H]2[C@@]4(C)CC[C@H](O)C(C)(C)[C@@H]4CC[C@]23C)O1`, for which the Drug excretion result in data set [1] was “metabolite_detected”. Besides, the Retention_time (in data set [5]; in the data set on Liver microsome [3]) was 19.2 min throughout. Also, the Drug metabolism entry in the data set on Hepatocyte [2] and in the data set with Liver microsome [9] was “metabolite_detected” in each case.
